Experimental findings from ChEMBL document CHEMBL1157842, “Novel derivatives of 1,3,4-oxadiazoles are potent mitostatic agents featuring strong microtubule depolymerizing activity in the sea urchin embryo and cell culture assays” (Eur J Med Chem, 2010) are described below.

Data set [1] has as its system Paracentrotus lividus. In words: Antiproliferative activity against Paracentrotus lividus embryo assessed as cleavage alteration after 10 to 15 mins fertilization 45 to 60 mins before first mitotic cycle completeion. Type of data set: functional, organism-based. The method in brief: (§1)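 Paracentrotus lividus embryos, gametes obtained by intracoelomic 0.5 M KCl injection. Fertilized eggs ([…] post-fertilization, 45–60 min before first mitosis) were exposed to 2-fold decreasing concentrations, at up to 3000 embryos/mL in filtered sea water at room temperature. Stocks were 5 mM in 95% EtOH or 5–10 mM in DMSO, diluted 10-fold with 95% EtOH. Read-out was scored at 2.5–6 h: threshold concentration for cleavage alteration or full mitotic arrest. Duplicate measurements.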

The test system of data set [2] is Paracentrotus lividus. The data set can be described thus: Antimitotic activity against Paracentrotus lividus embryo assessed as cleavage arrest after 10 to 15 mins fertilization 45 to 60 mins before first mitotic cycle completeion. Type of data set: functional, organism-based. The method in brief: as §1
For data set [3], the system named is Paracentrotus lividus. The data set can be described thus: Cytotoxicity against Paracentrotus lividus embryo assessed as embryo spinning after 9 to 12 hrs fertilization and 0.5 to 20 hrs treatment. Type of data set: functional, organism-based. The method in brief:
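Paracentrotus lividus free-swimming blastulae treated just after hatching (9–12 h post-fertilization). Behavior was monitored by light microscopy and embryo spinning scored as threshold concentration. Embryos were held in filtered sea water at room temperature with paddle agitation. Compound stocks were in 95% EtOH or DMSO diluted in EtOH; maximal tolerated final DMSO 0.05%, EtOH 1%.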

In data set [4] the test system is A549. The data set can be described thus: Cytotoxicity against human A549 cells after 24 hrs by MTT assay. In kind it is functional, cell-based. The following applies: A549, 24 h. The method in brief:
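A549 cells in DMEM/10% FBS at 3 × 10³ cells/well, treated 24 h (8 wells per concentration), with 0.4% DMSO as control. MTT (final 0.5 mg/mL) was added for the last 2 h and formazan dissolved in DMSO containing 10% SDS/0.6% acetic acid. OD read at 590 nm (690 nm reference). Three repeats; IC50 from sigmoidal fit.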

Data set [5] has as its system A549. The data set can be described thus: Cell cycle arrest in human A549 cells assessed as accumulation at G2/M phase after 24 hrs using propidium iodide staining by flow cytometry. In kind it is functional, cell-based. Summed up: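 A549 cells seeded at 5 × 10⁵ per 50 mm dish and treated 24 h, with 0.4% DMSO as negative control. Cells were trypsinized, fixed in 70% ethanol at −20 °C, then treated with RNase 1 mg/mL for 30 min at 37 °C and propidium iodide for 30 min at 37 °C. DNA content of 10000 cells measured by flow cytometry; EC50 for G2/M accumulation.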
In general terms: A flow cytometer gives signals particle by particle.

For data set [6], the system named is A549. In words: Induction of microtubule disruption in human A549 cells at 5 uM after 8 hrs by indirect immunofluorescence microscopic analysis. In kind it is functional, cell-based. The method in brief: (§2)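 A549 cells on glass coverslips (2 × 10⁴ per coverslip) exposed 8 h at 37 °C, 5% CO₂, with 0.6% DMSO as negative control. Fixed cells were stained with mouse anti-α-tubulin (1:400) and Alexa Fluor 488 goat anti-mouse IgG (1:200). Microtubule network examined by fluorescence microscopy.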

A further data set is filed under the species Bos taurus. In words: Inhibition of purified bovine brain tubulin polymerization at 10 uM after 1 hr by VEC-DIC microscopic analysis. Summed up: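 Bovine brain tubulin (1.2 mg/mL) in BRB80 (80 mM PIPES pH 6.8, 1 mM MgCl₂, 1 mM EGTA) was polymerized with 10% DMSO and 0.5 mM GTP. It was then incubated 1 h at 37 °C with compound, using 0.6% DMSO as negative control. Microtubule assembly was scored by VEC-DIC video microscopy.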

The nature of data set [7]: Inhibition of tubulin polymerization at 10 uM.
For data set [8], the system named is A549. In words: Induction of microtubule disruption in human A549 cells at 20 uM after 8 hrs by indirect immunofluorescence microscopic analysis. Type of data set: functional, cell-based.
Data set [9] concerns A549. The data set can be described thus: Induction of microtubule disruption in human A549 cells at 25 uM after 8 hrs by indirect immunofluorescence microscopic analysis. In kind it is functional, cell-based. Summed up:
as §2

Data set [10] has as its system Paracentrotus lividus. In words: Toxicity in Paracentrotus lividus embryo assessed as mortality at => 1 uM after 9 to 12 hrs fertilization. Type of data set: organism-based. The following applies: in vivo.
The mark [11] stands for this setting: Homo sapiens, A549, 24 h, read-out: EC50.

Calls of active or inactive are those of the source.

A word on the EC50: it is the concentration needed to bring the measured effect to its halfway point. With `c1cncc(CNc2csnc2-c2nnc(Nc3ccc4c(c3)OCCO4)o2)c1`, the EC50 in the data set on Paracentrotus lividus [1] worked out at 5 nM; in the data set on Paracentrotus lividus [2], 10 nM; with Paracentrotus lividus [3], 100 nM.

On to `c1ccc(-c2nnc(Nc3ccc4c(c3)OCO4)o2)c(NCc2ccncc2)c1`, for which the half-maximal effective concentration (EC50) with Paracentrotus lividus [1] is 0.5 nM; with Paracentrotus lividus [2] it was 2 nM; in the data set on Paracentrotus lividus [3] it was 5 nM.

On to `CS(=O)(=O)c1ccc(Nc2nnc(-c3ccccc3N)o2)cc1`, for which the EC50 with Paracentrotus lividus [1] is 4000 nM; in the data set with Paracentrotus lividus [2], > 4000 nM; with Paracentrotus lividus [3], > 5000 nM.

Usually IC50 stands for the concentration that gives 50% inhibition. A lower IC50 goes with higher potency. Regarding `c1ccc(-c2nnc(Nc3ccc4c(c3)OCCO4)o2)c(NCc2ccncc2)c1`, the half-maximal effective concentration (EC50) with Paracentrotus lividus [1] is 0.5 nM; in the data set with Paracentrotus lividus [2] it was 2 nM; in the data set with Paracentrotus lividus [3], 5 nM; in the data set with A549 [5] (setting [11]), 44.5 nM; in the data set with A549 [5] (a549), “Dose-dependent effect”. It took 15 nM to reach half-maximal inhibition in the data set with A549 [4] (IC50). For the same compound, the result (in the data set on A549 [6]; in the data set filed under Bos taurus; in [7]) was Active.

Consider `COc1ccc(-c2nnc(Nc3ccc4c(c3)OCCO4)o2)c(N)c1`, for which the values for the EC50 in the data set on Paracentrotus lividus [1], with Paracentrotus lividus [2] and with Paracentrotus lividus [3] were 25 nM, 100 nM and 200 nM, respectively.

With `Nc1csnc1-c1nnc(Nc2ccc3c(c2)OCO3)o1`, the EC50 in the data set on Paracentrotus lividus [1] was 500 nM; with Paracentrotus lividus [2], 4000 nM; in the data set on Paracentrotus lividus [3], > 5000 nM; in the data set on A549 [5] (setting [11]), > 20000 nM. Further, in the data set on A549 [4], the IC50 was > 20000 nM. Further, the outcome in the data set on A549 [8] was inactive.

As to `COc1ccc(/C=C\c2cc(OC)c(OC)c(OC)c2)cc1OP(=O)(O)O` [FOSBRETABULIN DISODIUM], the concentration giving a half-maximal response (EC50) in the data set with Paracentrotus lividus [1] amounted to 5 nM; in the data set with Paracentrotus lividus [2], 10 nM; in the data set on Paracentrotus lividus [3], 1000 nM.

As for `c1cncc(CNc2ccccc2-c2nnc(Nc3ccc4c(c3)OCO4)o2)c1`, the figures for the EC50 in the data set on Paracentrotus lividus [1], with Paracentrotus lividus [2] and in the data set on Paracentrotus lividus [3] were 1 nM, 5 nM and 5 nM, respectively.

Turning to `c1cc(CNc2csnc2-c2nnc(Nc3ccc4c(c3)OCCO4)o2)ccn1`, the concentration for a half-maximal effect (EC50) is 2 nM with Paracentrotus lividus [1]; 5 nM in the data set with Paracentrotus lividus [2]; 100 nM in the data set on Paracentrotus lividus [3]; 63 nM with A549 [5] (setting [11]); “Dose-dependent effect” in the data set with A549 [5] (a549). Further, the midpoint of inhibition with A549 [4], the IC50, lay at 53.5 nM. The result (in the data set with A549 [6]; in the data set filed under Bos taurus; in data set [7]) was Active.

Regarding `Nc1ccccc1-c1nnc(Nc2ccc3c(c2)OCCO3)o1`, the 50% effective concentration (EC50) came out at 1 nM in the data set with Paracentrotus lividus [1], 20 nM with Paracentrotus lividus [2], 100 nM in the data set with Paracentrotus lividus [3] and 2820 nM in the data set with A549 [5] (setting [11]). Further, in the data set with A549 [4], the IC50 is 1570 nM. Also, the outcome in the data set on A549 [6] was inactive. In addition, the outcome (in the data set on A549 [9]; in the data set listed under Bos taurus; in data set [7]) was Active.

`c1cncc(CNc2csnc2-c2nnc(Nc3ccc4c(c3)OCO4)o2)c1`: the results for the 50% effective concentration (EC50) in the data set with Paracentrotus lividus [1], in the data set with Paracentrotus lividus [2] and in the data set with Paracentrotus lividus [3] were 5 nM, 50 nM and 50 nM, respectively.

Consider `Nc1cc2c(cc1-c1nnc(Nc3ccc4c(c3)OCO4)o1)OCO2`, for which the EC50 in the data set with Paracentrotus lividus [1] stood at 50 nM; in the data set on Paracentrotus lividus [2], 500 nM; in the data set with Paracentrotus lividus [3], 200 nM.

As for `Nc1csnc1-c1nnc(Nc2ccc(Cl)cc2)o1`, the EC50 in the data set with Paracentrotus lividus [1] turned out to be 200 nM; with Paracentrotus lividus [2], 500 nM; in the data set with Paracentrotus lividus [3] it was 500 nM.

For the compound `c1cc(CNc2csnc2-c2nnc(Nc3ccc4c(c3)OCO4)o2)ccn1`, the EC50 with Paracentrotus lividus [1] stood at 2 nM; in the data set on Paracentrotus lividus [2], 5 nM; in the data set on Paracentrotus lividus [3], 20 nM.

Take `COc1cc(N)c(-c2nnc(Nc3ccc4c(c3)OCO4)o2)c(OC)c1`: the results for the EC50 in the data set on Paracentrotus lividus [1], with Paracentrotus lividus [2] and in the data set on Paracentrotus lividus [3] were 50 nM, 200 nM and 1000 nM, respectively.

In the case of `Nc1ccccc1-c1nnc(Nc2ccc3c(c2)OCO3)o1`, the EC50 with Paracentrotus lividus [1] came out at 1 nM; in the data set with Paracentrotus lividus [2], 10 nM; in the data set with Paracentrotus lividus [3] it was 1000 nM; in the data set on A549 [5] (setting [11]) it was 8550 nM. Besides, half-maximal inhibition with A549 [4] (IC50) was put at 3000 nM. The result in the data set with A549 [6] was inactive. Besides, the result (with A549 [9]; in the data set filed under Bos taurus; in data set [7]) was Active.

With `c1ccc(-c2nnc(Nc3ccc4c(c3)OCCO4)o2)c(NCc2ccns2)c1`, the EC50 in the data set with Paracentrotus lividus [1] was found to be 2000 nM; in the data set with Paracentrotus lividus [2], 5000 nM; in the data set with Paracentrotus lividus [3], 5000 nM.

As for `c1cncc(CNc2ccccc2-c2nnc(Nc3ccc4c(c3)OCCO4)o2)c1`, the values for the concentration for a half-maximal effect (EC50) in the data set on Paracentrotus lividus [1], with Paracentrotus lividus [2] and with Paracentrotus lividus [3] were 1 nM, 5 nM and 5 nM, respectively.

Take `COc1ccc(/C=C\c2cc(OC)c3c(c2)OCO3)cc1O` [Combretastatin A-2]: the half-maximal effective concentration (EC50) in the data set on Paracentrotus lividus [1] is 2 nM; in the data set with Paracentrotus lividus [2], 10 nM; in the data set with Paracentrotus lividus [3] it was 50 nM.

As to `c1cncc(CNc2cn[nH]c2-c2nnc(Nc3ccc4c(c3)OCCO4)o2)c1`, the EC50 is 1000 nM in the data set with Paracentrotus lividus [1], > 10000 nM in the data set on Paracentrotus lividus [2] and > 10000 nM with Paracentrotus lividus [3].

Turning to `c1cncc(CNc2cn[nH]c2-c2nnc(Nc3ccc4c(c3)OCO4)o2)c1`, the EC50 with Paracentrotus lividus [1] is 1000 nM; with Paracentrotus lividus [2] it was > 10000 nM; in the data set with Paracentrotus lividus [3], > 10000 nM.

Consider `Cn1ncc(NCc2cccnc2)c1-c1nnc(Nc2ccc3c(c2)OCCO3)o1`, for which the EC50 is 200 nM with Paracentrotus lividus [1], 1000 nM in the data set with Paracentrotus lividus [2] and > 2500 nM in the data set with Paracentrotus lividus [3].

With `Nc1nc2ccccc2cc1-c1nnc(Nc2ccc3c(c2)OCO3)o1`, the EC50 in the data set with Paracentrotus lividus [1] was 50 nM; in the data set on Paracentrotus lividus [2], 2000 nM; in the data set on Paracentrotus lividus [3] it was > 2000 nM.

Turning to `Nc1[nH]ncc1-c1nnc(Nc2ccc3c(c2)OCO3)o1`, the EC50 with Paracentrotus lividus [1], in the data set on Paracentrotus lividus [2] and in the data set with Paracentrotus lividus [3] was > 20000 nM throughout.

Regarding `COC(=O)Nc1nc2cc(C(=O)c3cccs3)ccc2[nH]1` [NOCODAZOLE], the EC50 with Paracentrotus lividus [1] amounted to 5 nM; in the data set with Paracentrotus lividus [2] it was 10 nM; in the data set with Paracentrotus lividus [3], 100 nM; with A549 [5] (setting [11]) it was 106 nM. In the data set on A549 [4], this compound displayed a 50% inhibitory concentration (IC50) of 36.6 nM.

`Clc1ccc(Nc2nnc(-c3nscc3NCc3cccnc3)o2)cc1`: the EC50 in the data set on Paracentrotus lividus [1] was 500 nM; in the data set with Paracentrotus lividus [2], 2000 nM; with Paracentrotus lividus [3] it was > 2500 nM.

In the case of `COc1cc([C@@H]2c3cc4c(cc3[C@H](O)[C@H]3COC(=O)[C@H]23)OCO4)cc(OC)c1OC` [PODOFILOX], the concentration for a half-maximal effect (EC50) was found to be 20 nM with Paracentrotus lividus [1], 50 nM in the data set on Paracentrotus lividus [2] and 500 nM with Paracentrotus lividus [3].

For the compound `COc1cc(-c2nnc(Nc3ccc4c(c3)OCO4)o2)cc(OC)c1OC`, the EC50 in the data set on Paracentrotus lividus [1] is 400 nM; with Paracentrotus lividus [2] it was 1000 nM; in the data set with Paracentrotus lividus [3], > 5000 nM. Moreover, in the data set with Paracentrotus lividus [10], the Activity entry is “Toxic”.
